# Compounds with a hit are over-represented: about 3.1% of the library has one in this group of screens.
# Ecoli rRNA inh = inhibits bacterial ribosomal RNA function over humanized ribosomes; E. coli WT GFP vs humanized-ribosome RFP mutants, fluorescence, 24 h; hits give low values; DMSO median 0, no signal -100; GFP signal change (wild-type ribosome), % (concentration not given with the values); actives 1.6% (n = 350,000);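 active = significant combined selectivity score with lowered wild-type GFP, culture density cut under 30%, mutant RFP and density less affected; inactive = any of these conditions unmet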
# F508del corr = CFTR F508del correction in bronchial cells; CFBE cells, YFP halide quenching; stimulated with forskolin plus potentiator P3; % fluorescence drop versus neutral controls; AID 720511; actives 0.36% (n = 350,000); activity (quench increase), % at 7.58 µM;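 active = mean added fluorescence quench of at least 8% versus neutral control, with both replicates also reaching 8%; inconclusive = only one of the mean or replicate conditions met; inactive = mean below 8% and not both replicates reaching 8%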;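 note: cells transiently co-express mutant CFTR-F508del with the halide-sensitive YFP; corrector assay measuring rescue of mutant channel to the surface after 24 h compound exposure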
# S100A4 inh HTS = inhibitors of human S100A4 binding to myosin IIA peptide | S100A4/TAMRA-MyoIIA peptide fluorescence polarization | inhibition, % at 10.7 µM | actives 0.14% (n = 360,000) | AID 652163;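 active = mean inhibition of at least 70% across replicates, with every replicate also reaching that level; inconclusive = mean inhibition reaches 70% but some replicates fall short; inactive = mean inhibition below 70%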
# Target sequence (P26447 whole entry, looked up): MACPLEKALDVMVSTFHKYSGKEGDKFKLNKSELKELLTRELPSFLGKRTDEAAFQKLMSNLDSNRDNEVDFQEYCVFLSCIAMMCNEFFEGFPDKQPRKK
#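 Test system – S100A4 monomer (human) · Compound – single-point compound testing · Schedule – 5 min incubation before reading · Probe or stimulus – TAMRA-labelled myosin IIA heavy-chain peptide probe, 5 nM · Benchmarks – neutral control DMSO, positive control TFP · Medium – Calcium-containing HEPES buffer, pH 7.2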
# ERAP1 HTS inh = blocks human ERAP1 aminopeptidase activity; Q9NZ08; AID 652197; recombinant ERAP1, Leu-AMC fluorescence, 60 min; actives 0.15% (n = 340,000); inhibition, % at 10.7 µM;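 active = mean replicate inhibition of at least 30%, or all replicates individually reaching that 30% level; inactive = mean below 30% and not every replicate reaching it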
# SIRT5 block = sirtuin-5 (human) deacylase inhibition; actives 1.1% (n = 330,000); inhibition, % at 15 µM; Purified SirT5, succinyl-peptide AMC, trypsin-coupled fluorescence; Q9NXA8; in the data active = inhibition above about 15%; inconclusive = no clear call, values can overlap the other calls
# Target sequence (Q9NXA8 whole entry, looked up): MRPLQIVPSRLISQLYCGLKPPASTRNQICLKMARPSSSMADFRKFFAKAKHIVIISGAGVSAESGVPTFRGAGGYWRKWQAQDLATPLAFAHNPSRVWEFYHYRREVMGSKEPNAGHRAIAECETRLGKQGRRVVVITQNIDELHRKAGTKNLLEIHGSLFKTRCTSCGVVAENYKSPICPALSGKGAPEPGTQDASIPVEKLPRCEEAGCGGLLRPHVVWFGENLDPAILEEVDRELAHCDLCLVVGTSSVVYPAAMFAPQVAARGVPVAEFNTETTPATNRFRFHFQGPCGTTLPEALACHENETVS
# AID977621 = growth inhibition of wild-type GFP E. coli, dose response, H69 mutant RFP, cherry-pick; activity change, negative = inhibition at 50 µM; 1,900 tested, under 10 active; E. coli wild-type GFP strain growth, fluorescence, 24 h; shares compounds with Ecoli rRNA inh;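 active = Wild-type ribosome reporter drop at least double the humanized mutant ribosome reporter drop, growth loss under a set limit; inconclusive = no clear call, values can overlap the other calls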;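 note: wild-type GFP and H69 mutant RFP strains grown together 50/50 in each well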
# AID977628 = E. coli growth inhibition, wild-type GFP versus h24 humanized RFP strain, dose response, h24 mutant RFP vs wild-type GFP, cherry-pick; shares compounds with Ecoli rRNA inh; E. coli WT GFP strain growth, fluorescence, 24 h; activity change, negative = inhibition at 50 µM; 1,900 tested, under 10 active; AID 977628;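 active = compound lowering the normal-ribosome reporter at least twice as much as the humanized-ribosome reporter, growth loss under a set limit; inconclusive = no clear call, values can overlap the other calls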;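 note: wild-type GFP and h24 humanized RFP strains co-cultured 1 to 1 per well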
# Hits are given with their value; 0 = inactive; ? = inconclusive; - = no result shown.
SMILES,Ecoli rRNA inh,F508del corr,S100A4 inh HTS,ERAP1 HTS inh,SIRT5 block,AID977621,AID977628
COc1ccc(CN2CC3(CN(C(=O)Cc4ccccc4)C3)c3c([nH]c4cc(OC)ccc34)[C@H]2CO)cc1,0,0,0,0,0,-,-
Nc1ccc(C(=O)N/N=C/c2cn(Cc3ccc(F)cc3)c3ccccc23)cc1,0,0,0,0,0,-,-
COC(=O)c1sc(C(C)(C)C)cc1CS(=O)(=O)c1ccc(Cl)cc1,-31,0,0,0,0,0,0
COc1ccc(-c2ccc3c(c2)O[C@@H](CN(C)C(C)=O)[C@@H](C)CN([C@H](C)CO)S3(=O)=O)cc1,0,0,0,0,0,-,-
COc1ccc([C@H]2C[C@H](O)C[C@@H](CCn3cc(-c4ccccc4)nn3)O2)cc1,-22.1,0,0,-,-,-,0
C=CCN(c1ccccc1)S(=O)(=O)c1cccc2cccnc12,-24.2,0,0,-,0,0,-
Nc1[nH]c(C(=O)c2ccccc2)c(-c2ccc(Cl)cc2)c1C(=O)NCCc1c[nH]c2ccccc12,-18.6,0,0,0,0,0,-
COCCNC(=O)C[C@H]1C[C@@H]2c3cc(NC(=O)NC4CCCCC4)ccc3O[C@@H]2[C@@H](CO)O1,0,0,0,0,0,-,-
C[C@H](CO)N1C[C@H](C)[C@H](CN(C)C(=O)CCCN(C)C)OCCCC[C@H](C)Oc2ccc(NC(=O)Nc3cccc4ccccc34)cc2C1=O,0,0,0,0,0,0,?
Cc1ccc(OCC(O)CN2CCN(c3ccccn3)CC2)c(C)c1 (stereo unspecified),-17,0,0,0,0,-,?
O=C(O)CSc1nnc(-c2ccc(Cl)cc2Cl)n1-c1ccc(Br)cc1,-30,-,0,0,0,0,-
O=[N+]([O-])c1ccc(NCCNCCOc2nonc2-c2ccccc2)c([N+](=O)[O-])c1,-21,0,0,0,0,0,0
COc1ccc(/C=C/C(=O)OCC(=O)c2ccc3c(c2)NC(=O)CO3)c(OC)c1,0,0,0,-,0,-,-
COc1ccc(C(=O)n2cnc3ccccc32)cc1[N+](=O)[O-],-27.1,0,0,0,0,0,0
CCCN1[C@H](C(=O)N[C@@H](C)c2ccccc2)[C@@H](CO)[C@@H]2Cn3c(cccc3=O)[C@@H]21,0,0,0,0,0,-,-
Cc1cc(NC(=O)c2sc(Nc3ccc(F)c(Cl)c3)nc2N)no1,-22,0,0,0,0,0,0
NS(=O)(=O)c1ccc(CCNC(=O)c2cc(-c3cc(Cl)ccc3O)n[nH]2)cc1,0,0,0,0,0,-,-
COc1ccc(Cc2c(-c3cccc(Cl)c3)nc3ccc(Cl)cn23)c(C)c1,-19,0,0,0,0,?,0
COc1ccc(-c2ccc3ccccc3n2)cc1OC,-34,0,0,0,0,-,?
C[C@@H]1CN([C@H](C)CO)C(=O)Cc2cc(NC(=O)Nc3ccc4c(c3)OCO4)ccc2O[C@@H]1CN(C)S(=O)(=O)c1cn(C)cn1,0,0,-,-,-,-,-
CN(Cc1ccc([N+](=O)[O-])cc1)c1ccccc1,-26,0,0,0,-,0,0
O=C(NCCC1=CCCCC1)c1ccc(Cl)c(S(=O)(=O)Nc2ccccc2)c1,-20,0,0,0,0,0,-
COc1ccc(OC)c(NC(=O)COc2ccc(S(=O)(=O)NC(C)C)cc2)c1,-23,-,0,0,-,0,0
CCN(CC(=O)Nc1ccc(OC)cc1)C(=O)c1ccc2c(c1)NC(=O)C(C)S2 (stereo unspecified),0,0,0,0,0,-,-
CC(=O)Nc1cccc(Nc2nc(-c3ccccc3)nc3ccccc23)c1,-22,0,0,0,-,-,?
O=C(NCc1ccc2c(c1)OCO2)C1CCCN1S(=O)(=O)c1ccc(Cl)cc1 (stereo unspecified),-19,0,0,0,0,0,-
O=C(COC(=O)CCSc1ccc(F)cc1)NCc1ccc(F)cc1,-17,0,0,0,-,-,?
C#CC(C)(C)NC(=O)c1ccc(-c2ccccc2F)cc1,-23,0,0,0,0,0,0
COc1ccc(S(=O)(=O)N2CCCCN3[C@H](CO)[C@H](c4ccc(C#CCC(C)C)cc4)[C@H]3C2)cc1,0,0,-,-,-,-,-
